Arbovirus anti: blocks arbovirus infection | AID 1251 | inhibition, % at 10 µM | arbovirus infection cell-based antiviral screen | 200,000 tested, 0.37% active; in the data active means inhibition above about 30%
ABCB1 block: inhibitors of human ABCB1 transporter, ABCG2 counter-screen. P08183. CCRF-Adr cells, JC-1 efflux, flow cytometry. inhibition, % at 6.6 µM. 190,000 tested, 0.067% active. AID 1326; in the data active means inhibition above about 40%;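 further: higher value means more JC-1 retained so stronger ABCB1 efflux block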
Furin inh: blocks human furin protease activity; purified furin, fluorogenic substrate cleavage; inhibition, % at 20 µM or 30 µM; 220,000 tested, 0.061% active; in the data active means inhibition above about 25%
Target sequence (P09958 108-714 limits assumed): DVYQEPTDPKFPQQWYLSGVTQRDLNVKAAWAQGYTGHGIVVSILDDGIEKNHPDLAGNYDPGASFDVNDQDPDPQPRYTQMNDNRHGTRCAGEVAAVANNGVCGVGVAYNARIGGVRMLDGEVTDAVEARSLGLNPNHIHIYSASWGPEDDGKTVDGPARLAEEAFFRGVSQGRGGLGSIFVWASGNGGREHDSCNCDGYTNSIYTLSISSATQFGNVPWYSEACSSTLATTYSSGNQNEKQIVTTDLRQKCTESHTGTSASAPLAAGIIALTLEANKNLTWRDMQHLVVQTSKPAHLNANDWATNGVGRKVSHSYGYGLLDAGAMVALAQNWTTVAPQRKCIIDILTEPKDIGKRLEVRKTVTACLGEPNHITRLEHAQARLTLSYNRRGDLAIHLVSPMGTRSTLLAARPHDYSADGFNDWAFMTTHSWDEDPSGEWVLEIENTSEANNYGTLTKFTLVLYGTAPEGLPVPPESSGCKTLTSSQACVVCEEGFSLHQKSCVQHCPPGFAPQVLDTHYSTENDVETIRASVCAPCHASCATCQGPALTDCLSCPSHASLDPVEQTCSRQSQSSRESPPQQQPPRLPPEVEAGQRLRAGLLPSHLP
p47phox inh: inhibitors of human p47phox binding; p47phox/p22phox peptide binding, fluorescence polarization, 2 h; inhibition, % at 24.7 µM; 220,000 tested, 0.53% active; AID 1274;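 active means inhibition above about 30%, limit read from the data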
ABCG2 block: blocks JC-1 efflux by human ABCG2 transporter; AID 1325; Q9UNQ0; IgMXP3 cells, flow cytometry; inhibition, % at 6.6 µM; 190,000 tested, 0.1% active;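 active means inhibition above 80%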
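Test system: IgMXP3 (ABCG2) plus far-red-tagged CCRF-Adr (ABCB1) cells / Amount: 3 million cells/mL in well / Reagent: JC-1 transporter substrate / Timing: 10 min compound exposure, 25 °C / Signal: flow cytometry, 530 nm JC-1 signal / Read-out: percent efflux inhibition, scaled nicardipine 100% to DMSO 0% / Benchmarks: nicardipine as high control, DMSO as low control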
HSV augment: HSV replication enhancement; AID 1956; HSV replication augmentation in cells, fold increase; maximum fold increase; 220,000 tested, 0.005% active; in the data active means maximum fold increase above about 1.5; inconclusive means no clear call, values can overlap the other calls; tested in PC3 cells
ABCB1 confirm: inhibits human ABCB1 efflux, confirmed at single point. shares compounds with ABCG2 block. CCRF-Adr cells, JC-1 efflux, flow cytometry. inhibition, % at 6.6 µM. 270 tested, 7% active;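 active means inhibition of pump activity above 50%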
ABCG2 single pt: inhibits human ABCG2 efflux, confirmed at single point; shares compounds with ABCG2 block; IgMXP3 cells, JC-1 efflux, flow cytometry; inhibition, % at 6.6 µM; 270 tested, 6% active;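 active means inhibition above 50%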
IgMXP3 autofluor: compound fluoresces at 488/530 nm in IgMXP3 cells; shares compounds with ABCG2 block; compound autofluorescence 488/530 nm, flow; active compounds read high; fluorescence at 6.6 µM; 270 tested, 30% active;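 active means fluorescence in ABCG2-expressing cells above the plate's control-well mean plus 3 SD, cut at about 15 in these data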
CCRF autofluor: CCRF-Adr autofluorescence flag for ABCB1 confirmation; 270 tested, 30% active; fluorescence at 6.6 µM; CCRF-Adr cells, compound autofluorescence 488/530 nm, flow cytometry; active compounds read high; shares compounds with ABCG2 block;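 active means fluorescence beyond the plate control mean plus 3 SD, with a fluorescence-to-maximum score over 2, cut at about 25 in these data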
Of the large screens only hits and unclear results are named; the others gave an inactive call (follow-up assays come after a bar, where shown). Sampled rows, rich in hits. Any-hit rate of the full collection: about 0.95%.

N#C/C(=C/c1ccc(N2CCCCC2)o1)C(=O)Nc1ccc(Cl)cc1	ABCB1 block 44.6, ABCG2 block 82.3, HSV augment inconclusive | ABCB1 confirm inactive | ABCG2 single pt inactive | IgMXP3 autofluor 171 | CCRF autofluor 118
O=C(CSc1nnc(-c2ccccc2F)n1C1CC1)Nc1cccnc1Cl	none
COc1cc(/C=N/NC(=O)c2ccc(CN3C(=O)c4cccc5cccc3c45)cc2)cc(OC)c1O	none (no result: Arbovirus anti, ABCB1 block, ABCG2 block)
O=C(N/N=C/c1cccc([N+](=O)[O-])c1)C1CC1c1ccccc1 (stereo not drawn)	none
Cc1ccccc1-n1c(SCC(=O)Nc2ccccc2)nc2nc3c(cc2c1=O)CCCC3	ABCB1 block 45.6 | ABCB1 confirm inactive | ABCG2 single pt inactive | IgMXP3 autofluor inactive | CCRF autofluor 91.2
CCOc1ccc(CN(C(=O)c2oc3ccccc3c2C)C2CCS(=O)(=O)C2)cc1 (stereo not drawn)	none
CCOc1ccc(OCc2ccc(C(=O)OCc3ccccn3)o2)cc1	ABCG2 block 86.7 (no result: HSV augment) | ABCB1 confirm inactive | ABCG2 single pt inactive | IgMXP3 autofluor inactive | CCRF autofluor inactive
COn1c(-c2ccccc2)nc2c1CCc1c-2no[n+]1[O-]	none | ABCB1 confirm inactive | ABCG2 single pt inactive | IgMXP3 autofluor inactive | CCRF autofluor inactive
Cc1ccc(C)c(NC(=O)c2sc(Cl)nc2-c2ccccc2)c1	none
COc1ccc(S(=O)(=O)c2cnc3ccc(OC)cc3c2N2CCC3(CC2)OCCO3)cc1	ABCG2 block 92.3 | ABCB1 confirm inactive | ABCG2 single pt inactive | IgMXP3 autofluor inactive | CCRF autofluor inactive
CCN(CCCNC(=O)CCc1nc(-c2ccc(C)cc2)no1)c1cccc(C)c1	ABCG2 block 82.8 | ABCB1 confirm inactive | ABCG2 single pt inactive | IgMXP3 autofluor inactive | CCRF autofluor inactive
Cc1nn(-c2ccccc2)c(Cl)c1/C=N/NC(=O)OC(C)(C)C	none
Cn1cnc(S(=O)(=O)Nc2cc(-c3ccc(Cl)cc3)nn2C)c1	none (no result: Arbovirus anti, ABCB1 block, ABCG2 block)
COc1cc(-c2nnc(-c3cccs3)o2)cc(OC)c1OC	none
COc1cccc(-c2nc(N3CC(C)CC(C)C3)c3ccccc3n2)c1O (stereo not drawn)	none (no result: HSV augment) | ABCB1 confirm 72.3 | ABCG2 single pt inactive | IgMXP3 autofluor inactive | CCRF autofluor inactive
CCN(CC)C(=O)CSc1nc2c(sc(=S)n2-c2ccccc2)c(=O)n1Cc1ccco1	none
Cc1c(Br)c([N+](=O)[O-])nn1C(C)C(=O)N1CCCc2ccccc21 (stereo not drawn)	none
CCCCN(C)S(=O)(=O)c1ccc(C(=O)N(CCN(C)C)c2nc3ccc(C)cc3s2)cc1	none
CCC(Cc1ccccc1)n1c(=S)[nH]c2ccccc2c1=O (stereo not drawn)	ABCG2 block 99.7 | ABCB1 confirm inactive | ABCG2 single pt inactive | IgMXP3 autofluor 22.6 | CCRF autofluor 57.4
COC(=O)C1=C(C)NC(C)=C(C(=O)OC)C1c1ccc(-c2cccc(Cl)c2Cl)o1	ABCG2 block 85.2 | ABCB1 confirm inactive | ABCG2 single pt inactive | IgMXP3 autofluor inactive | CCRF autofluor inactive
CCc1ccc(OCC(=O)N/N=C(\C)c2ccc(OC(F)F)cc2)cc1	ABCG2 block 103.9 | ABCB1 confirm inactive | ABCG2 single pt inactive | IgMXP3 autofluor 14.8 | CCRF autofluor inactive
CCOc1ccc(OCC)c(NC(=O)CN2CCN(c3cccc(C)c3)CC2)c1	none (no result: HSV augment) | ABCB1 confirm inactive | ABCG2 single pt inactive | IgMXP3 autofluor inactive | CCRF autofluor inactive
CCC(NC(=O)CCl)c1ccc(C)cc1 (stereo not drawn)	none | ABCB1 confirm inactive | ABCG2 single pt inactive | IgMXP3 autofluor inactive | CCRF autofluor inactive
COc1cc(CNc2cccc(C(=O)O)c2)cc(Br)c1OCC(=O)NC(C)(C)C	none
CC(=O)N1CCCN(Cc2cn(-c3cccc(C)c3)nc2-c2cccc(F)c2)CC1	none (no result: Arbovirus anti, ABCB1 block, ABCG2 block)
COCCn1c(SCc2csc(-c3ccccc3)n2)nc2ccccc21	none | ABCB1 confirm inactive | ABCG2 single pt inactive | IgMXP3 autofluor 14.7 | CCRF autofluor 72.3
N#C/C(=C/c1ccc(N2CCCCC2)o1)C(=O)Nc1ccc2ccccc2c1	ABCB1 block 134.0, ABCG2 block active (no result: HSV augment) | ABCB1 confirm inactive | ABCG2 single pt inactive | IgMXP3 autofluor 397 | CCRF autofluor 624
CCOc1ccc(N2C(=O)C3ON(c4ccccc4)C(c4cccs4)C3C2=O)cc1 (stereo not drawn)	ABCB1 block 95.2 | ABCB1 confirm inactive | ABCG2 single pt inactive | IgMXP3 autofluor inactive | CCRF autofluor inactive
COc1cccc(-c2nc(N3CCC(C)CC3)c3ccccc3n2)c1O	none
COc1cccc(CN(C)Cc2nc(Cc3ccccc3Cl)no2)c1	none
Cc1csc2c(=O)sc(NC(=O)c3cccs3)nc12	none (no result: Arbovirus anti, ABCB1 block, ABCG2 block)
COc1cccc(NC(=O)Nc2ccncc2)c1	ABCB1 block 44.5 | ABCB1 confirm inactive | ABCG2 single pt inactive | IgMXP3 autofluor inactive | CCRF autofluor inactive
Cc1cccc(NC(=O)CSc2nc3nc4c(cc3c(=O)n2-c2ccccc2)CCCC4)c1	none
Cc1ccc(-c2nc3cccnc3s2)cc1NS(=O)(=O)c1ccc2c(c1)OCCO2	none
COCCn1c(C)cc(C(=O)CSc2cc(C)c3ccccc3n2)c1C	Arbovirus anti 30.6, ABCG2 block 92.5 | ABCB1 confirm inactive | ABCG2 single pt inactive | IgMXP3 autofluor inactive | CCRF autofluor inactive
Cc1ccc(C(=O)NC(C)c2nc3ccccc3n2CC(=O)Nc2c(C)cc(C)cc2C)cc1 (stereo not drawn)	none (no result: Arbovirus anti, ABCB1 block, ABCG2 block)
O/N=C1/C2C3C(Br)C4C5CC(C1C53)C24 (stereo not drawn)	none
Cc1cc(NC(=O)C(C)C)n(-c2nc3ccccc3s2)n1	ABCG2 block 81.0 | ABCB1 confirm inactive | ABCG2 single pt inactive | IgMXP3 autofluor inactive | CCRF autofluor inactive
Cc1csc(C(C)N(C)C(=O)CCc2nnc(CCc3ccccc3)o2)n1 (stereo not drawn)	none
CN(C)c1ccc(/C=C/C(=O)c2cccc(Br)c2)cc1	none (no result: HSV augment) | ABCB1 confirm inactive | ABCG2 single pt inactive | IgMXP3 autofluor 18.9 | CCRF autofluor 103
Cc1ccc2nc(NC(=O)C3CCCN(S(=O)(=O)c4cccnc4)C3)sc2c1 (stereo not drawn)	none
O=C(Nc1ccc(F)cc1)NC1CCN(Cc2nnnn2Cc2ccco2)CC1	ABCG2 block 83.2 | ABCB1 confirm inactive | ABCG2 single pt inactive | IgMXP3 autofluor inactive | CCRF autofluor inactive
